Screening results from PubChem BioAssay.
SENP1 inh = human SENP1 catalytic domain inhibitors, primary screen, biochemical, FRET, uHTS | hit rate 0.21% among 360,000 | inhibition, % at 10 µM | Sentrin-specific protease 1 (Homo sapiens), Q9P0U3 | AID 624204, 2012 | recombinant SENP1 catalytic domain, CyPet-SUMO1-YPet FRET cleavage;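 active means inhibition at least 30% at 10 µM, raw YFP signal under a set limit, fluorescence ratio 0.5 to 1.5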
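Test system: human SENP1 catalytic domain; medium: Tris pH 8 buffer plus EDTA, NaCl, BME, BSA, NP40, catalase; incubation: 50 min reaction at room temperature; technique: FRET, CFP and YFP emission; controls: no-enzyme low control and enzyme-plus-DMSO high control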
SENP7 inh = SENP7 protease inhibitors, primary screen, biochemical, luminescence, uHTS; Sentrin-specific protease 7 (Homo sapiens), Q9BQF6; recombinant SENP7, Z-RLRGG-aminoluciferin luminescence, 40 min; inhibition, % at 5 µM; hit rate 1.5% among 330,000; AID 434973, 2010;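 active means inhibition above about 50% at the single test dose, limit read from the data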
SENP6 block = SENP6 protease inhibitors, primary screen, biochemical, luminescence, uHTS; Sentrin-specific protease 6 (Homo sapiens), Q9GZR1; Recombinant SENP6 catalytic domain, aminoluciferin luminescence; inhibition, % at 10 µM; hit rate 1.8% among 330,000;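 active means inhibition above about 50% at the single tested dose, limit read from the data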
SENP8 block-1 = SENP8 protease inhibitors, primary screen, biochemical, luminescence; Sentrin-specific protease 8 (Homo sapiens), Q96LD8; purified SENP8, Z-RLRGG-aminoluciferin cleavage; inhibition, % at 10 µM; hit rate 1.2% among 330,000; in the data active means inhibition above about 50%
SENP8 block-2 = human SENP8 protease inhibitors, primary screen, biochemical, fluorescence, Nedd8 protein substrate, uHTS. recombinant SENP8. inhibition, % at 20 µM. Sentrin-specific protease 8 (Homo sapiens), Q96LD8. hit rate 0.64% among 360,000; in the data active means inhibition mostly above about 40%, no sharp cut-off; inactive means mostly below about 27%
Apaf-1 inh = inhibitors of human Apaf-1 apoptosome, primary screen, biochemical, DEVD-Rh110 fluorescence, uHTS; reconstituted apoptosome caspase-3 activity; Apoptotic protease-activating factor 1 (Homo sapiens), O14727; AID 489030, 2010; inhibition, % at 20 µM; hit rate 0.71% among 330,000; active means inhibition of at least 40% at 20 µM
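System – cell-free apoptosome with Apaf-1, procaspase-3 and caspase-9 · Buffer or medium – pH 7.5 Hepes buffer with CHAPS, BSA, DTT · Also added – cytochrome c with DEVD-Rh110 · Times – 30 min compound preincubation, 50 min activation, room temperature · Technique – Rh110 fluorescence intensity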
Hits are given with their value. A selection: hits, their analogues and other compounds. The true share with any hit is near 2.9%.

`COc1ccc(S(=O)(=O)N(C)C[C@H]2Oc3ncc(C#CC4(O)CCCC4)cc3C(=O)N([C@@H](C)CO)C[C@@H]2C)cc1` gave SENP1 inh inactive and SENP8 block-2 inactive.
For CC(/C=N/NC(=O)c1sc(N)nc1C)=C\c1ccccc1 the results were SENP1 inh inactive, SENP7 inh 69, SENP6 block inactive, SENP8 block-1 inactive, SENP8 block-2 inactive and Apaf-1 inh inactive.
Screening Cc1ccc(N2C(=O)/C(=C\c3ccco3)SC2=S)cc1 returned SENP1 inh inactive, SENP7 inh inactive, SENP6 block inactive, SENP8 block-1 inactive, SENP8 block-2 48 and Apaf-1 inh inactive.
For COCc1c(C(=O)Nc2cccc(S(=O)(=O)N3CCCCC3)c2)oc2ccccc12 the results were SENP1 inh inactive, SENP7 inh inactive, SENP6 block inactive, SENP8 block-1 inactive, SENP8 block-2 inactive and Apaf-1 inh inactive.
C=CCN1C(=O)/C(=C2\SC(N3CCOCC3)=NC2=O)c2cc(Br)ccc21 was read as SENP1 inh inactive, SENP7 inh inactive, SENP6 block inactive, SENP8 block-1 inactive, SENP8 block-2 41 and Apaf-1 inh inactive.
CC(/C=C/c1ccc(OCc2ccccc2)cc1)=N\O was read as SENP1 inh inactive, SENP7 inh 70, SENP6 block inactive, SENP8 block-1 inactive, SENP8 block-2 inactive and Apaf-1 inh inactive.
Cc1cccc(C)c1NC(=O)C(c1ccncc1)n1c(=O)c(-c2cc3ccccc3[nH]2)nc2ccccc21 (centres undefined) was read as SENP1 inh inactive and SENP8 block-2 inactive.
COC1OC(O)C(NC(=O)C(F)(F)F)CC1O (centres undefined) was read as SENP1 inh inactive and SENP8 block-2 inactive.
Screening N/C(=N\OC(=O)c1cccc(Br)c1)c1ccc(Br)cc1 returned SENP1 inh inactive, SENP7 inh inactive, SENP6 block inactive, SENP8 block-1 inactive, SENP8 block-2 inactive and Apaf-1 inh inactive.
Screening O=C1C2C3C=CC(C3)C2C(=O)N1CNc1ccc(O)cc1 (centres undefined) returned SENP7 inh inactive, SENP6 block 72, SENP8 block-1 inactive and Apaf-1 inh 94.
CCOc1ccc(NC(=O)CN(C)C(=O)c2ccccc2OCc2c(C)noc2C)cc1OCC was read as SENP1 inh inactive, SENP7 inh inactive, SENP6 block inactive, SENP8 block-1 inactive, SENP8 block-2 inactive and Apaf-1 inh 57.
`COc1cc(NCCCC(C)N)c2ncccc2c1` (centres undefined) gave SENP1 inh inactive and SENP8 block-2 57.
`O=C1NC[C@H](CCCCN2C[C@@H](Cc3ccccc3)N(Cc3ccccc3)C(=O)C2=O)N(CCC2CCCCC2)C1=O` gave SENP1 inh inactive and SENP8 block-2 inactive.
Screening COC1=C(Br)C(=O)c2ncccc2C1=O returned SENP1 inh inactive and SENP8 block-2 105.
`COc1ccc(C=C2Cc3ccccc3C2=O)cc1` gave SENP1 inh inactive and SENP8 block-2 inactive.
Screening O=C(NC(=S)Nc1ccc(NC(=O)c2cccs2)cc1)c1cc2ccccc2o1 returned SENP1 inh inactive, SENP7 inh inactive, SENP6 block inactive, SENP8 block-1 inactive, SENP8 block-2 inactive and Apaf-1 inh inactive.
CCCCCC(=O)N1C[C@H](n2cc(C3CC3)nn2)[C@@H](O)C[C@@H]1c1ccc(Cl)cc1 was read as SENP1 inh inactive and SENP8 block-2 inactive.
Screening c1ccc(-c2cc3cc4c(cc3cn2)OCO4)cc1 returned SENP1 inh inactive, SENP7 inh 89.9, SENP6 block 86.4, SENP8 block-1 80.1, SENP8 block-2 inactive and Apaf-1 inh inactive.
CCCc1cc(C(=O)Nc2cccnc2Cl)no1 was read as SENP1 inh inactive, SENP7 inh inactive, SENP6 block inactive, SENP8 block-1 inactive, SENP8 block-2 inactive and Apaf-1 inh inactive.
For COc1ccc(CCNC(=O)COC(=O)c2ccc(S(=O)(=O)N3CCCC3)cc2)cc1OC the results were SENP1 inh inactive, SENP7 inh inactive, SENP6 block inactive, SENP8 block-1 inactive, SENP8 block-2 inactive and Apaf-1 inh inactive.
Screening O=c1ccc2cc3c([nH]c4ccc(Br)cc43)oc-2c1O returned SENP1 inh inactive, SENP7 inh inactive, SENP6 block inactive, SENP8 block-1 inactive, SENP8 block-2 101.0 and Apaf-1 inh 85.3.
O=C(Nc1ccc(Oc2ccccc2)cc1)C1CCN(c2c3c(nc4ncnn24)CCC3)CC1 was read as SENP1 inh inactive, SENP7 inh inactive, SENP6 block inactive, SENP8 block-1 inactive, SENP8 block-2 inactive and Apaf-1 inh 41.0.
Screening CCCN1CCCc2cc(CN)ccc21 returned SENP1 inh inactive, SENP7 inh inactive, SENP6 block inactive, SENP8 block-1 inactive, SENP8 block-2 inactive and Apaf-1 inh 84.
c1cc(-c2cccs2)nc(-c2cccs2)c1 was read as SENP1 inh inactive, SENP7 inh inactive, SENP6 block inactive, SENP8 block-1 inactive, SENP8 block-2 inactive and Apaf-1 inh inactive.
`COC(=O)C1=C(C)N(Cc2ccccc2)C(=NCc2cccc(Cl)c2)N[C@H]1c1cccc(F)c1` gave SENP1 inh inactive, SENP7 inh inactive, SENP6 block inactive, SENP8 block-1 inactive, SENP8 block-2 inactive and Apaf-1 inh 67.
For CC1(C)CC(=O)c2c(O)cc(OCC(=O)NCCc3ccc(S(N)(=O)=O)cc3)cc2O1 the results were SENP1 inh inactive, SENP7 inh inactive, SENP6 block inactive, SENP8 block-1 inactive, SENP8 block-2 inactive and Apaf-1 inh inactive.
`CS(=O)(=O)c1ccc(Cl)c(NC(=O)CSc2nc3ccccc3c(=O)n2Cc2ccco2)c1` gave SENP1 inh inactive, SENP7 inh inactive, SENP6 block inactive, SENP8 block-1 inactive, SENP8 block-2 inactive and Apaf-1 inh inactive.
For CC(=O)Oc1ccc(C2=Cc3ccc(OC(C)=O)cc3OC2C)cc1 (centres undefined) the results were SENP1 inh inactive and SENP8 block-2 inactive.
For Cc1ccc(Nc2c([N+](=O)[O-])ccc3c2=NC2(CCCCC2)N=3)cc1 the results were SENP1 inh inactive, SENP7 inh inactive, SENP6 block inactive, SENP8 block-1 inactive, SENP8 block-2 44 and Apaf-1 inh inactive.
`COc1ccc(C(=O)Nc2ccccc2C(=O)O)cc1NC(=O)C(c1ccccc1)c1ccccc1` gave SENP1 inh inactive, SENP7 inh inactive, SENP6 block inactive, SENP8 block-1 inactive, SENP8 block-2 inactive and Apaf-1 inh inactive.
